Compound activity from PubChem.
Most compounds without a hit are left out; they make up all but 2.6% or so of the library.
CASP6 VEID inh: human caspase-6 inhibitors, primary screen, biochemical, VEID-R110 fluorescence, single point, set 2 | P55212 | purified caspase-6, Z-VEID-R110 cleavage fluorescence | inhibition, % at 12.5 µM | 350,000 compounds, 0.53% hits;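 active = mean inhibition across replicates at least about 35%, with every replicate also reaching that limit, limit read from the data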
Target sequence (P55212 24-179 limits assumed): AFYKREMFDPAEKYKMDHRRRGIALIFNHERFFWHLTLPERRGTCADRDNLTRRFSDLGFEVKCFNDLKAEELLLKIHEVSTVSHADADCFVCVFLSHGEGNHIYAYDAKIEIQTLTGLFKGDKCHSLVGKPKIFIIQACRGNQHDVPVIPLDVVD
Target sequence (P55212 194-293 limits assumed): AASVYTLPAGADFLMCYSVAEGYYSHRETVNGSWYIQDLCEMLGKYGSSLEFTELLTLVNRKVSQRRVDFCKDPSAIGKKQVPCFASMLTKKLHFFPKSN
UCH37 inh: inhibitors of human UCH37 deubiquitinase, primary screen, biochemical, Ub-AMC cleavage, fluorescence; Ubiquitin carboxyl-terminal hydrolase isozyme L5 (Homo sapiens), Q9Y5K5; purified proteasome/UCH37; inhibition, % (no concentration beside the values); 330,000 compounds, 0.33% hits; AID 588478, 2011;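 active = mean inhibition over replicate wells above about 20%, limit read from the data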
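Material: Human UCH37 enzyme supplied as purified proteasome complex | Schedule: 30 min compound-proteasome preincubation then 25 min substrate reaction, room temperature | Detection: AMC fluorescence from Ub-AMC cleavage, excitation 355 nm, emission 460 nm | Benchmarks: Wells without proteasome as full block, compound-free enzyme plus substrate as uninhibited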
SIRT5 inh: SIRT5 desuccinylase inhibitors, primary screen, biochemical, fluorescence imaging, single point, set 5; NAD-dependent protein deacylase sirtuin-5, mitochondrial (Homo sapiens), Q9NXA8; inhibition, % at 15 µM; AID 652115, 2013; Purified SirT5, succinyl-peptide AMC, trypsin-coupled fluorescence; 330,000 compounds, 1.1% hits; in the data active = inhibition above about 15%
FGF22 binding: binders of human FGF22 protein, primary screen, FGF22 synaptogenesis inhibitor project, biophysical, thermal shift, single point | Fibroblast growth factor 22 (Homo sapiens), Q9HCT0 | recombinant FGF22 thermal shift, SYPRO orange fluorescence; percent of sucrose octasulfate shift, DMSO zero | activity (Tm shift, normalised), % at 9.99 µM | 340,000 compounds, 1.5% hits | AID 651658, 2012;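 active = mean Tm shift, scaled 0 neutral to 100 positive control, at about 1.3% or above, every replicate too, limit read from the data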
Target sequence (Q9HCT0 whole entry, looked up): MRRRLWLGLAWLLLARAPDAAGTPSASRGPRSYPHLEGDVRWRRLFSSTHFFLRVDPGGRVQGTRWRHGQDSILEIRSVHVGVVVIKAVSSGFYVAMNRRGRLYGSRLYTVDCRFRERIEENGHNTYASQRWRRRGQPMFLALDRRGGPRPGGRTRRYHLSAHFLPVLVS
NSD2 inh: NSD2 histone methyltransferase inhibitors, primary screen, biochemical, AlphaScreen, single concentration, set 2; NSD2 peptide methylation, 120 min; inhibition, % at 12.5 µM; 310,000 compounds, 0.54% hits; AID 743445, 2014; in the data active = inhibition above about 50%
A number is an active result; – = inactive; · = no result given.

SMILES | CASP6 VEID inh | UCH37 inh | SIRT5 inh | FGF22 binding | NSD2 inh
COc1ncnc2c1ncn2CCCN1CCN(c2ccccn2)CC1 | – | · | 28 | – | ·
O=c1c2cc(Cl)ccc2nc(-c2ccc(Cl)c(Cl)c2)n1O | – | · | – | – | ·
COc1ccc(C(=O)CSc2nnc(CN3CCCC3)n2-c2ccc(F)cc2)c(OC)c1 | – | – | – | 43.6 | –
CN(C)C(=O)C[C@@H]1CC[C@@H]2[C@@H](COc3ccc(NC(=O)C4CC4)cc3C(=O)N2C)O1 | – | · | – | – | ·
CC(C)CC#Cc1ccc2c(c1)O[C@H](CN(C)S(=O)(=O)c1cccc(F)c1)[C@H](C)CN([C@H](C)CO)S2(=O)=O | – | · | 20.7 | – | ·
CC(C)C#Cc1cnc2c(c1)C(=O)N([C@H](C)CO)C[C@H](C)[C@@H](CN(C)Cc1ccccc1)O2 | – | · | – | – | ·
C/C=C/c1ccc2c(c1)O[C@@H](CN(C)C(=O)c1ccc3c(c1)OCO3)[C@H](C)CN([C@H](C)CO)S2(=O)=O | – | · | – | – | ·
O=C(N[C@@H](Cc1c[nH]c2ccccc12)C(=O)O)c1ccc(Cl)cc1 | – | – | – | 43.7 | –
O=C(c1ccccc1)N1CC[C@H]2[C@H](CO)Nc3ccc(C#Cc4cccnc4)cc3[C@H]21 | – | · | – | – | ·
Cc1ccc(CC(=O)NCc2cccnc2)cc1 | – | – | – | 44.0 | –
C[C@@H]1CCCCO[C@H](CN(C)Cc2ccc(C(F)(F)F)cc2)[C@H](C)CN([C@@H](C)CO)C(=O)c2cc(NS(=O)(=O)c3ccccc3)ccc2O1 | – | · | – | · | ·
C/C=C/c1cnc2c(c1)C(=O)N([C@@H](C)CO)C[C@@H](C)[C@@H](CN(C)C(=O)NC1CCCCC1)O2 | – | · | 28 | – | ·
C=CCNC(=O)[C@H]1[C@@H]2C(=O)O[C@@H](c3ccccc3)[C@@H](c3ccccc3)N2[C@@H](c2ccc(O)cc2)[C@]12C(=O)N(C(=O)OCCOC)c1ccc(C#CCC(C(=O)OC)C(=O)OC)cc12 | – | · | – | 18.3 | ·
CO[C@H]1CN(C)C(=O)c2ccc(NS(=O)(=O)CC(F)(F)F)cc2OC[C@H](C)N(CCC(F)(F)F)C[C@@H]1C | – | · | – | – | ·
COCCN(C(=O)CCC(=O)Nc1ccccn1)C(C(=O)NC(C)C)c1ccc(Cl)cc1 (stereo not drawn) | – | – | – | – | –
CC(C(=O)N(C)C1CCS(=O)(=O)C1)N1C(=O)/C(=C/c2ccc(F)cc2)SC1=S (stereo not drawn) | – | – | – | – | –
C[C@@H]1CCCCO[C@H](CN(C)S(=O)(=O)c2cccs2)[C@@H](C)CN([C@H](C)CO)C(=O)c2cc(NS(=O)(=O)c3ccc(Cl)cc3)ccc2O1 | – | · | – | 1.6 | ·
C[C@H](CO)N1C[C@H](C)[C@H](CN(C)Cc2ccc(Oc3ccccc3)cc2)Oc2ccc(NC(=O)Cc3cn(C)c4ccccc34)cc2C1=O | – | · | – | – | ·
COC(=O)C[C@@H]1CC[C@H](NS(=O)(=O)c2ccc(OC)cc2)[C@H](CO)O1 | – | · | – | – | ·
COc1ccc(NC(=O)Nc2ccc3c(c2)C(=O)N([C@H](C)CO)C[C@H](C)[C@H](CN(C)S(=O)(=O)c2ccc(F)cc2)OCCCC[C@@H](C)O3)cc1 | – | · | – | – | ·
CS(=O)(=O)N(CC(=O)NCCSCc1ccccc1Cl)c1ccccc1F | – | – | · | – | –
Cc1ccc(C(=O)N2CCCC2)cc1S(=O)(=O)Nc1cccc(C)c1C | – | – | 26.2 | – | –
COc1ccc(S(=O)(=O)N(C)C[C@H]2Oc3cc(C#CC4CC4)ccc3S(=O)(=O)N([C@@H](C)CO)C[C@H]2C)cc1 | – | · | 22 | – | ·
NC(=O)c1ccc(NC(=O)COc2ccc([N+](=O)[O-])cc2Cl)cc1 | – | – | – | 43.3 | –
CCN(CCn1cccn1)Cc1nc(-c2ccc(OC)cc2)no1 | – | · | – | 43.1 | –
SMILES | CASP6 VEID inh | UCH37 inh | SIRT5 inh | FGF22 binding | NSD2 inh
c1ccc(CNc2nc(-c3cccs3)nc3ccccc23)cc1 | – | – | – | 43 | –
Cc1nc([N+](=O)[O-])c(SCC(O)CCl)n1Cc1ccc(Cl)cc1 (stereo not drawn) | – | – | – | 43 | –
Cc1noc(C)c1NC(=O)Nc1ccc2c(c1)C(=O)N([C@@H](C)CO)C[C@@H](C)[C@@H](CN(C)Cc1ccc(C(=O)O)cc1)OCCCC[C@H](C)O2 | · | · | · | – | ·
CC1CCN(C(=O)c2[nH]cnc2C(=O)NCc2ccc(CNC(=O)OC(C)(C)C)cc2)CC1 | – | 28.2 | 17.0 | – | ·
COC/C=C/C1=CC2=CC(=O)C(C)(OC(=O)c3cnc4ccccc4n3)C(=O)C2=CN1Cc1ccccc1 (stereo not drawn) | – | – | – | – | ·
CN(Cc1ccccc1)C(=O)c1[nH]cnc1C(=O)NCc1ccccc1 | – | – | – | – | ·
C[C@H](CO)N1C[C@H](C)[C@H](CN(C)C(=O)Cc2ccccc2)Oc2cc(C3=CCCCC3)ccc2S1(=O)=O | – | · | 15 | – | ·
